Data: PMC5470083 (Molecular imaging, 2016)
Where two headings read alike, the source gives them in different places. Marks after values point to notes of the source that are not given here. Each block holds one compound with its values, some of them ahead of it.

Columns and labels:
[1] = target: T1, tau (NFTs) (Homo sapiens, UniProt P10636); assay type: binding; conditions: 1 µmol/L compound, human AD slices, n = 3
Target sequence in this assay (P10636 623-708 limits assumed): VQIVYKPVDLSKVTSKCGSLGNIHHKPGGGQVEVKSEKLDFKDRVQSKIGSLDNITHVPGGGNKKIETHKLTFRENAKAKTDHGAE

[2] = target: Aβ fibrils; conditions: read-out: Ki for Aβ fibrils; reported values; ref [3],[13]; cited from earlier work
[3] = target: NFTs; conditions: autoradiography on human AD brain tissue sections; ref [8],[11]; cited from earlier work
[4] = target: PHF tau (Homo sapiens, UniProt P10636); assay type: binding
Sequence of PHF tau (P10636 623-695 limits assumed): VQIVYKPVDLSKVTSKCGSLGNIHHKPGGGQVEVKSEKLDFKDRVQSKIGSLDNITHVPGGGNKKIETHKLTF

[5] = target: T1, tau (NFTs); assay type: binding
Target sequence in this assay (P10636 623-695 limits assumed): as above

[6] = Perfused brain radiometabolite analysis; assay type: in vivo, mouse; conditions: normal mice
[7] = Biodistribution in normal NMRI mice; assay type: in vivo, mouse; conditions: for %ID/g Blood / %ID/g Bone / %ID/g Brain / %ID/g Cerebellum / %ID/g Cerebrum / %ID/g Heart / %ID/g Kidneys / %ID/g Liver / %ID/g Lungs / %ID/g Muscle / %ID/g Pancreas / %ID/g Spleen: iv
Method in brief: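 Healthy male NMRI mice (30-40 g) under 2.5% isoflurane in O2 received about 0.9 MBq of 18F-labelled tracer by tail vein. They were decapitated at 2, 10, 30 and 60 min PI (n = 4/time point). Blood and organs were weighed and γ-counted. Blood, bone and muscle were taken as 7%, 12% and 40% of body mass. Blood clearance was calculated as the 2 min to 60 min activity ratio.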

[8] = target: Aβ (Homo sapiens, UniProt P05067); assay: In vitro autoradiography binding inhibition of [11C]PiB on human AD brain slices
Sequence of Aβ (P05067 672-711 limits assumed): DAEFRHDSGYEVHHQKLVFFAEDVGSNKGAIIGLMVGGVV

[9] = Plasma radiometabolite analysis; assay type: in vivo, mouse; conditions: normal mice
Method in brief: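 NMRI mice under isoflurane (2.5% in O2) received about 3.7 MBq of 18F-labelled tracer via a lateral tail vein. They were decapitated at 2, 10, 30 or 60 min PI (n = 3/time point). EDTA blood was kept on ice and spun at 2330 ×g for 10 min. Plasma (0.5 mL) was spiked with 10 µg authentic unlabelled compound and run on C18 HPLC. Fractions were γ-counted for % intact tracer, reported as mean ± SD.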

[10] = target: amyloid plaques (Homo sapiens, UniProt P05067); assay type: binding
Sequence of amyloid plaques (P05067 672-711 limits assumed): as above

[11] = read-out: % Block ± SD of tracer binding

% Block ± SD of tracer binding ([1]; tracer 40 nmol/L [18F]T808): 93 ± 0.0%
SMILES: CNc1ccc(-c2ccc3ccccc3n2)cc1 [BF-158, N-Methyl-4-(quinolin-2-yl)benzenamine]
Ki [2]: > 5 µM

Ki [4]: 0.0094 µM
% Block ± SD of tracer binding ([1]; tracer 7 nmol/L [18F]T808): 89 ± 0.0%
% Block ± SD of tracer binding ([5]; 1 µmol/L compound, tracer 28 nmol/L [18F]T807, human AD slices, n = 3): 90 ± 10^b %
inhibition at 1 µM [5, 11]: 90%
Mean % ± SD of intact tracer, perfused brain ([6]; 10 min after injection, n = 3): 88 ± 2%
Mean % ± SD of intact tracer, perfused brain ([6]; 10 min after injection, n = 3, listed as [^18F]T808): 88%
Mean % ± SD of intact tracer, perfused brain ([6]; 60 min after injection, n = 3): 34 ± 10%
Mean % ± SD of intact tracer, perfused brain ([6]; 60 min after injection, n = 3, listed as [^18F]T808): 34%
%ID/g Blood ([7]; blood, 2 min PI): 1.8 ± 0.1 %ID/g
2/60 min activity ratio Blood (clearance from blood) ([7]; blood, 2 min to 60 min activity ratio): 2.7
%ID/g Blood ([7]; blood, 10 min PI): 2.0 ± 0.2 %ID/g
%ID/g Blood ([7]; blood, 30 min PI): 1.5 ± 0.1 %ID/g
%ID/g Blood ([7]; blood, 60 min PI): 0.7 ± 0.1 %ID/g
%ID/g Bone ([7]; 2 min PI): 2.6 ± 0.6 %ID/g
%ID/g Bone ([7]; 10 min PI): 4.2 ± 0.6 %ID/g
%ID/g Bone ([7]; 60 min PI): 9.2 ± 6.1 %ID/g
%ID/g Brain ([7]; brain, 2 min PI): 4.9 ± 0.5 %ID/g
2/60 min activity ratio Brain ([7]; brain, 2 min to 60 min activity ratio): 18.2
%ID/g Brain ([7]; brain, 10 min PI): 0.9 ± 0.3 %ID/g
%ID/g Brain ([7]; brain, 30 min PI): 0.4 ± 0.0 %ID/g
%ID/g Brain ([7]; brain, 60 min PI): 0.3 ± 0.0 %ID/g
%ID/g Cerebellum ([7]; 2 min PI): 5.2 ± 0.5 %ID/g
%ID/g Cerebellum ([7]; 10 min PI): 1.0 ± 0.6 %ID/g
%ID/g Cerebellum ([7]; 30 min PI): 0.6 ± 0.1 %ID/g
%ID/g Cerebellum ([7]; 60 min PI): 0.5 ± 0.2 %ID/g
%ID/g Cerebrum ([7]; 2 min PI): 4.9 ± 0.5 %ID/g
%ID/g Cerebrum ([7]; 10 min PI): 1.0 ± 0.1 %ID/g
%ID/g Cerebrum ([7]; 30 min PI): 0.4 ± 0.0 %ID/g
%ID/g Cerebrum ([7]; 60 min PI): 0.2 ± 0.0 %ID/g
%ID/g Heart ([7]; 2 min PI): 3.2 ± 0.4 %ID/g
%ID/g Heart ([7]; 10 min PI): 2.3 ± 0.3 %ID/g
%ID/g Heart ([7]; 30 min PI): 1.7 ± 0.0 %ID/g
%ID/g Heart ([7]; 60 min PI): 0.8 ± 0.1 %ID/g
%ID/g Kidneys ([7]; 2 min PI): 26.3 ± 1.7 %ID/g
%ID/g Kidneys ([7]; 10 min PI): 12.7 ± 1.7 %ID/g
%ID/g Kidneys ([7]; 30 min PI): 9.2 ± 2.3 %ID/g
%ID/g Kidneys ([7]; 60 min PI): 3.6 ± 1.7 %ID/g
%ID/g Liver ([7]; 2 min PI): 11.8 ± 2.4 %ID/g
%ID/g Liver ([7]; 10 min PI): 15.1 ± 1.6 %ID/g
%ID/g Liver ([7]; 30 min PI): 8.3 ± 1.2 %ID/g
%ID/g Liver ([7]; 60 min PI): 4.2 ± 0.7 %ID/g
%ID/g Lungs ([7]; 2 min PI): 4.8 ± 0.6 %ID/g
%ID/g Lungs ([7]; 10 min PI): 3.0 ± 0.3 %ID/g
%ID/g Lungs ([7]; 30 min PI): 1.8 ± 0.2 %ID/g
%ID/g Lungs ([7]; 60 min PI): 0.9 ± 0.2 %ID/g
%ID/g Muscle ([7]; 2 min PI): 1.5 ± 0.5 %ID/g
%ID/g Muscle ([7]; 10 min PI): 1.0 ± 0.2 %ID/g
%ID/g Muscle ([7]; 30 min PI): 0.8 ± 0.1 %ID/g
%ID/g Muscle ([7]; 60 min PI): 3.5 ± 5.5 %ID/g
%ID/g Pancreas ([7]; 2 min PI): 7.3 ± 2.4 %ID/g
%ID/g Pancreas ([7]; 10 min PI): 4.0 ± 2.0 %ID/g
%ID/g Pancreas ([7]; 30 min PI): 2.2 ± 0.5 %ID/g
%ID/g Pancreas ([7]; 60 min PI): 1.2 ± 0.3 %ID/g
%ID/g Spleen ([7]; 2 min PI): 16.6 ± 6.7 %ID/g
%ID/g Spleen ([7]; 10 min PI): 4.9 ± 0.6 %ID/g
%ID/g Spleen ([7]; 30 min PI): 2.4 ± 0.4 %ID/g
%ID/g Spleen ([7]; 60 min PI): 1.3 ± 0.3 %ID/g
% Block ± SD of tracer binding ([8]; 1 µmol/L compound, tracer 66 nmol/L [11C]PiB, human AD slices, n = 3): 17 ± 0.0%
inhibition at 1 µM [8, 11]: 17%
inhibition at 1 µM ([8]; read-out: Inhibition of [11C]PiB binding, summary statements): < 17%
Mean % ± SD of intact tracer, plasma ([9]; 2 min after injection, n = 3): 65 ± 8%
Mean % ± SD of intact tracer, plasma ([9]; 2 min after injection, n = 3, listed as [^18F]T808): 65%
Mean % ± SD of intact tracer, plasma ([9]; 10 min after injection, n = 3): 34 ± 3%
Mean % ± SD of intact tracer, plasma ([9]; 30 min after injection, n = 3): 29 ± 3%
Mean % ± SD of intact tracer, plasma ([9]; 30 min after injection, n = 3, listed as [^18F]T808): 29%
Mean % ± SD of intact tracer, plasma ([9]; 60 min after injection, n = 3): 26 ± 12%
Ki [10]: > 4.4 µM
SMILES: FCCC1CCN(c2ccn3c(n2)nc2ccccc23)CC1 [T808, 2-[4-(2-fluoroethyl)piperidin-1-yl]pyrimido[1,2-a]benzimidazole]
Kd [3]: 0.022 µM
fold higher binding affinity for NFTs over Aβ [3]: 27 fold
